Consider 16 compounds from ChEMBL document CHEMBL4325901, “Novel multitarget-directed ligands targeting acetylcholinesterase and σ1 receptors as lead compounds for treatment of Alzheimer's disease: Synthesis, evaluation, and structural characterization of their complexes with acetylcholinesterase” (Eur J Med Chem, 2019).

SMILES strings stand for the structures. Active and inactive are the calls of the source. No cut-off for these calls is given here.

Experiment [1] has as its target T1, Acetylcholinesterase (Homo sapiens, UniProt P22303). As to the kind of experiment: Inhibition of human erythrocytes AChE using acetylthiocholine iodide as substrate preincubated for 5 mins followed by substrate addition measured at 1 min time interval for 10 mins by Ellman's method. For orientation: DTNB colorimetry detects thiols as they appear.
The target in experiment [2] is T2, 5-hydroxytryptamine receptor 4 (Homo sapiens, UniProt Q13639). As to the kind of experiment: Displacement of [3H]-GR113808 from recombinant human 5-HT4BR expressed in membranes at 1 uM after 60 mins relative to control. The method in brief:
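Crude membranes from a stable recombinant cell line expressing 5-HT4B were incubated in duplicate at 25 °C for 60 min with compound at 10^-6 or 10^-8 M and 0.2 nM [3H]-GR113808 in 25 mM Tris, pH 7.4. They were filtered through polyethylenimine-presoaked GF/C filters and washed three times with ice-cold Tris. Nonspecific binding was defined with serotonin.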

Experiment [3] concerns the target Sigma non-opioid intracellular receptor 1 (Homo sapiens, UniProt Q99720). As to the kind of experiment: Displacement of [3H]-(+)-pentazocine from sigma-1 receptor in human Jurkat cell membranes after 2 hrs by liquid scintillation counting method.
For experiment [4], the system named is Mus musculus. As to the kind of experiment: Cognition enhancing effect in Swiss mouse assessed as protection against dizocilpine-induced long term non-spatial memory impairment by measuring increase in step-through latency at 0.1 mg/kg, ip pretreated for 10 mins followed by dizocilpine treatment and measured after 20 mins by passive avoidance test relative to control. In kind it is functional. In a few lines: (§1)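 Male Swiss mice, 6 weeks, 32 g, groups of 12e16. Compounds dissolved in 10% DMSO in saline, diluted in saline; vehicle 2% DMSO in saline. Given IP 10 min before dizocilpine 0.15 mg/kg IP, 20 min before Y-maze session (alternation % and arm entries) or passive-avoidance training (footshock 3 s on entering dark compartment; step-through latency).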

Experiment [5] deals with Mus musculus. As to the kind of experiment: Cognition enhancing effect in Swiss mouse assessed as protection against dizocilpine-induced spatial memory impairment by measuring spontaneous alternation performance at 0.1 to 1 mg/kg, ip pretreated for 10 mins followed by dizocilpine treatment and measured after 20 mins by Y-maze test. In kind it is functional, organism-based. In a few lines:
as §1

The target of experiment [6] is T2, 5-hydroxytryptamine receptor 4. As to the kind of experiment: Displacement of [3H]-GR113808 from recombinant human 5-HT4BR expressed in membranes after 60 mins. For orientation: Loss of bound radioactivity is the signal in a displacement assay; it reports binding, not function.
In experiment [7] the target is T1, Acetylcholinesterase. As to the kind of experiment: Non-competitive inhibition of human erythrocytes AChE up to 1 uM using varying levels of acetylthiocholine iodide substrate preincubated for 5 mins followed by substrate addition measured at 1 min time interval for 10 mins by Lineweaver-Burk plot analysis.
For experiment [8], the target named is T2, 5-hydroxytryptamine receptor 4. As to the kind of experiment: Antagonist activity at 5-HT4R (unknown origin) expressed in CHO cells assessed as reduction in intracellular cAMP accumulation after 15 mins by radio-immunoassay. In kind it is functional, cell-based. In general terms: Changes in cAMP serve as a functional read-out for many G protein-coupled receptors.

For experiment [9] the target is unchanged. As to the kind of experiment: Agonist activity at 5-HT4R (unknown origin) expressed in CHO cells assessed as intracellular cAMP accumulation after 15 mins by radio-immunoassay. In kind it is functional, cell-based. In a few lines:
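Stably transfected CHO cells grown to confluence, serum-starved 4 h, then preincubated 15 min in serum-free medium with 5 mM theophylline, 10 mM pargyline and […] to block endogenous 5-HT1B receptors. 5-HT or test compound added for a further 15 min. Stopped with ice-cold ethanol, 30 min at room temperature, ethanol fraction dried, cAMP quantified by competitive radioimmunoassay.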

T1 sequence (P22303 whole entry): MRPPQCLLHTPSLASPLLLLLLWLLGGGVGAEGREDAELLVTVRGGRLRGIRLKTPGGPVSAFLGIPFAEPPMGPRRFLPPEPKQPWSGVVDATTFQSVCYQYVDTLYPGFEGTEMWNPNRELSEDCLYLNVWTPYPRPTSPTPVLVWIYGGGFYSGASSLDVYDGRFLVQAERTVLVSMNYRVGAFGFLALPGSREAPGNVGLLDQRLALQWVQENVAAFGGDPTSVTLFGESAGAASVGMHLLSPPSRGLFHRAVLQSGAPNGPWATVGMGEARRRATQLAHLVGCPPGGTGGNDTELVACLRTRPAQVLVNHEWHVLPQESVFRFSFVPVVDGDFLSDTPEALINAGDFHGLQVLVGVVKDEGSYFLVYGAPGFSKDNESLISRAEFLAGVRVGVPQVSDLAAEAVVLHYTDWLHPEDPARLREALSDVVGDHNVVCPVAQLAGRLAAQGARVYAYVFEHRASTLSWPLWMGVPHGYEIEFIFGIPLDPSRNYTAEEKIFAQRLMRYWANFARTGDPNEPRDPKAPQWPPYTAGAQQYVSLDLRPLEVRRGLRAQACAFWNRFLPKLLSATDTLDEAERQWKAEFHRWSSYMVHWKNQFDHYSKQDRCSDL
Chain of Sigma non-opioid intracellular receptor 1 (Q99720 whole entry): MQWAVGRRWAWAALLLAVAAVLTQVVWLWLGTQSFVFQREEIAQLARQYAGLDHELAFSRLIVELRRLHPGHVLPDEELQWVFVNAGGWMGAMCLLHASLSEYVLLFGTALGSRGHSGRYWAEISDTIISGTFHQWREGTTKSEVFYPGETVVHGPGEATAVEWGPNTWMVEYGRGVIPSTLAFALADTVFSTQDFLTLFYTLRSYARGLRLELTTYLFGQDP
T2 sequence (Q13639 whole entry): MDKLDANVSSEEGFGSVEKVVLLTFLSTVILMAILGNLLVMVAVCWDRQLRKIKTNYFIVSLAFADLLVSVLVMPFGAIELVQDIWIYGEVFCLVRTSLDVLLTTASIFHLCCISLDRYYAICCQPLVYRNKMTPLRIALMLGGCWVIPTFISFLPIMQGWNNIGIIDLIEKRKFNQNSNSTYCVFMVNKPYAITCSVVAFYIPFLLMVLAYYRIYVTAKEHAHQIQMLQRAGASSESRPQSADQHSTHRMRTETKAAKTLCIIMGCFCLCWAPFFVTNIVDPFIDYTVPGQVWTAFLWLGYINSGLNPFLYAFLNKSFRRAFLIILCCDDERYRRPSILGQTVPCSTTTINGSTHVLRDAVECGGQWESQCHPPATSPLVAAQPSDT

As to `COc1c(C(=O)CCC2CCN(CC3CCCCC3)CC2)cc(Cl)c2c1ccn2S(=O)(=O)c1ccccc1`, the 50% inhibitory concentration (IC50) (commonly the concentration needed to halve the response being measured) in [1] worked out at 559 nM. Also, the inhibition – broadly, the relative decrease from the control value, in per cent – in experiment [2] was 62%.
With `O=C(CCC1CCN(CC2CCCCC2)CC1)c1cc(Cl)c2[nH]ccc2c1`, the inhibition constant Ki (as a rule, the equilibrium dissociation constant of an inhibitor or competing ligand from its target) in [3] is 5.1 nM; in [6] it was 37.5 nM. Further, the Activity in experiment [4] came out at 40%. In experiment [1], this compound had an IC50 of 28.8 nM. For the same compound, the result in [5] was inactive. Also, the inhibition in experiment [2] amounted to 100%.
With `O=C(CCC1CCN(CC2CCCCC2)CC1)c1ccc2[nH]ccc2c1`, the IC50 in [1] was determined as 51 nM. For the same compound, in [6], the Ki came to 37.5 nM. In addition, in experiment [2], the inhibition worked out at 100%.
In the same order, the values of `CCCCN1CCC(CCC(=O)c2ccc3[nH]ccc3c2)CC1` are 716 nM, 49.6 nM and 97%.
With `CCCCN1CCC(CCC(=O)c2cc(Cl)c(N)cc2OC)CC1`, the inhibition in [2] was 100%.
For the compound `COc1c(C(=O)CCC2CCN(CC3CCCCC3)CC2)ccc2[nH]ccc12`, the midpoint of inhibition in experiment [1], the IC50, lay at 40 nM. Moreover, the Ki in experiment [6] came to 51 nM. The inhibition in experiment [2] stood at 100%.
For `O=C(CCC1CCN(CC2CCCC2)CC1)c1ccc2[nH]ccc2c1`, in that order: 94 nM, 25 nM and 100%.
Take `O=C(CCC1CCN(Cc2ccccc2)CC1)c1ccc2[nH]ccc2c1`: the Ki in experiment [3] was 3.3 nM; in experiment [6], 169 nM. Besides, the IC50 in experiment [1] is 13.3 nM. The inhibition in experiment [2] is 90%.
Regarding `COc1c(C(=O)CCC2CCN(Cc3ccccc3)CC2)cc(Cl)c2[nH]ccc12`, the figures for the inhibition constant Ki in [3] and in experiment [6] were 5.7 nM and 150 nM, respectively. Besides, in experiment [1], the midpoint of inhibition, the IC50, lay at 20.4 nM. Besides, the inhibition in experiment [2] worked out at 96%.
`COc1c(C(=O)CCC2CCN(CC3CCCCC3)CC2)cc(Cl)c2[nH]ccc12`: the results for the Ki in experiment [3] and in experiment [6] were 5.1 nM and 40.9 nM, respectively. Moreover, the inhibition result in experiment [7] and in experiment [8] was “Active” throughout. This compound also returned an IC50 in [1] of 91.4 nM. Further, in experiment [2], the inhibition turned out to be 100%.
In experiment [1], `COc1c(C(=O)CCC2CCN(CC3CCCCC3)CC2)cc(Cl)c2c1ccn2C` came in with an IC50 of 84.4 nM.
For the compound `COc1cc(N)c(Cl)cc1C(=O)CCC1CCN(CC2CCCCC2)CC1`, the Ki in experiment [3] came out at 51 nM. In addition, in experiment [9], the result was Active.
In the case of `COc1c(C(=O)CCC2CCN(Cc3ccccc3)CC2)cc(Cl)c2[nH]c([Si](C)(C)C)cc12`, in experiment [1], the IC50 was 275 nM. In addition, in experiment [2], the inhibition turned out to be 62%.
As for `COc1cc2c(cc1OC)C(=O)C(CC1CCN(Cc3ccccc3)CC1)C2` (centres undefined), in experiment [2], the inhibition stood at 10%.
In the case of `O=C(CCC1CCN(CC2CCCCC2)CC1)c1ccc2c(ccn2Cc2ccccc2)c1`, the midpoint of inhibition in experiment [1], the IC50, lay at 133 nM. Also, the inhibition in [2] stood at 42%.
The compound `COc1c(C(=O)CCC2CCN(CC3CCCCC3)CC2)cc(Cl)c2c1ccn2Cc1ccccc1` displayed an IC50 in experiment [1] of 261 nM.
